From ChEMBL document CHEMBL4765236, “Insights into the Antimicrobial Activity and Cytotoxicity of Engineered α-Helical Peptide Amphiphiles” (J Med Chem, 2016)
Activity calls are given as the source filed them. The calls are words filed in the database; no cut-off is given here.

Assays:
[1] = Drug localization in cytoplasm of human HepG2 cells assessed as fluorescent signal in presence of FITC-labelled peptide at 32 uM measured up to 8 hrs by DAPI staining based confocal microscopy; format: ADME, subcellular; details: hepg2, 8 h
Summary of the method: (§1)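 HepG2 cells incubated with FITC-labelled peptide at 32 µM. Fluorescence distribution imaged by confocal laser-scanning microscopy at intervals (1, 4 and 8 h).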

Staphylococcus aureus [2] = assay: Induction of morphological changes in Staphylococcus aureus ATCC 29213 assessed as membrane alteration at 1 times MIC after 60 mins by TEM analysis; format: functional, organism-based
Cell membrane = assay: Induction of outer membrane permeabilization in Escherichia coli O157:H7 CICC 21530 assessed as increase in fluorescence intensity at 7.5 uM by NPN-dye based fluorescence assay; format: subcellular
Escherichia coli [3] = assay: Induction of morphological changes in Escherichia coli O157:H7 CICC 21530 assessed as intracellular changes at 1 times MIC after 60 mins by TEM analysis; format: functional, organism-based
Escherichia coli [4] = assay: Induction of morphological changes in Escherichia coli O157:H7 CICC 21530 assessed as membrane alteration at 1 times MIC after 60 mins by TEM analysis; format: functional, organism-based
Staphylococcus aureus [5] = assay: Induction of morphological changes in Staphylococcus aureus ATCC 29213 assessed as intracellular changes at 1 times MIC after 60 mins by TEM analysis; format: functional, organism-based
[6] = Drug localization in nucleus of human HepG2 cells assessed as fluorescent signal in presence of FITC-labelled peptide at 32 uM incubated for 4 hrs by DAPI staining based confocal microscopy; format: ADME, subcellular; details: hepg2, 4 h; summary of the method: as §1
Staphylococcus aureus [7] = assay: Induction of morphological changes in Staphylococcus aureus ATCC 29213 assessed as membrane damage at 1 times MIC after 60 mins by TEM analysis; format: functional, organism-based
Escherichia coli [8] = assay: Bactericidal activity against Escherichia coli O157:H7 CICC 21530 assessed as bacterial killing at 1 times MIC measured within 5 mins by time kill assay; format: functional, organism-based; details: time min <5
HepG2 [9] = assay: Induction of morphological changes in human HepG2 cells assessed as roughness of cell membrane at 32 uM after 24 hrs by SEM analysis; format: functional, cell-based
[10] = Drug localization in cell membrane of human HepG2 cells assessed as green fluorescent signal in presence of FITC-labelled peptide at 32 uM measured up to 8 hrs by DAPI staining based confocal microscopy; format: ADME, cell membranes; details: hepg2, 8 h; summary of the method: as §1
HepG2 [11] = assay: Induction of morphological changes in human HepG2 cells assessed as appearance of crimped boundaries at 32 uM after 24 hrs by SEM analysis; format: functional, cell-based
HepG2 [12] = assay: Induction of ROS generation in human HepG2 cells assessed as increase in fluorescence intensity up to 32 uM by DCFH-DA staining-based fluorescence analysis; format: functional, cell-based; details: dose microM <=32, time 8.0 hrs, TDE = time-dependent effect
HepG2 [13] = assay: Induction of morphological changes in human HepG2 cells assessed as cell disruption at 32 uM after 24 hrs by SEM analysis; format: functional, cell-based
Lipopolysaccharide (LPS) = assay: Displacement of BODIPYTM-TR-cadaverine from Escherichia coli O111:B4 LPS by fluorescence spectroscopic analysis; details: dose 0.25-4 µM
Summary of the method: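 LPS-binding dye displacement: LPS (25 µg/mL) and BODIPY-TR-cadaverine (2.5 µg/mL) in tris buffer pH 7.4. An equal volume of peptide solution was added and the rise in fluorescence was recorded at excitation 580 nm and emission 620 nm. Melittin served as positive control. Each test was run independently in triplicate.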

Staphylococcus aureus [14] = assay: Bactericidal activity against Staphylococcus aureus ATCC 29213 assessed as bacterial killing at 1 times MIC measured within 5 mins by time kill assay; format: functional, organism-based; details: time min <5
Summary of the method: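 Log-phase S. aureus 29213 exposed to peptide at 1 × MIC in 10 mM PBS pH 7.4 at 37 °C for 0-90 min. Aliquots taken at fixed intervals, diluted and plated on nutrient agar, and colonies counted after 18 h at 37 °C. Average of three independent assays.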

RAW264.7 = assay: Antiinflammatory activity against mouse RAW264.7 cells assessed as inhibition of LPS-induced TNF-alpha production at 4 uM measured after 24 hrs by […] ELISA; format: functional, cell-based
Summary of the method: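 RAW264.7 cells plated at 1-2 × 10^5 cells/mL and stimulated with 500 ng/mL LPS with or without peptide (0.5-64 µM) for 24 h at 37 °C. Controls were untreated cells and LPS alone. TNF-α in the supernatant measured by ELISA. NO measured by Griess reagent (1% sulfanilamide, 0.1% naphthylethylenediamine, 5% phosphoric acid).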

HepG2 [15] = assay: Induction of morphological changes in human HepG2 cells assessed as shriveled cells at 32 uM after 24 hrs by SEM analysis; format: functional, cell-based
Escherichia coli [16] = assay: Induction of morphological changes in Escherichia coli O157:H7 CICC 21530 assessed as membrane damage at 1 times MIC after 60 mins by TEM analysis; format: functional, organism-based
HepG2 [17] = assay: Induction of ROS generation in human HepG2 cells assessed as increase in visual fluorescence intensity up to 32 uM measured at 2 hr by DCFH-DA staining-based fluorescence analysis; format: functional, cell-based; details: dose microM <=32, time 2.0 hrs
Staphylococcus aureus [18] = assay: Induction of morphological changes in Staphylococcus aureus ATCC 29213 assessed as outflow of cytoplasm at 1 times MIC after 60 mins by TEM analysis; format: functional, organism-based

With H-WLRAFRRLVRRLARLLRR-NH2 the Drug uptake [1] was “Not Active”.

In the case of H-WGEAFSAGVHRLANGGNG-NH2, the Activity (Staphylococcus aureus [2]) is reported as “Active”, the Activity (Cell membrane) is reported as “inactive” and the Activity (Escherichia coli [3]) is reported as “Active”. The Activity (Escherichia coli [4]) was “Active” and the Activity (Staphylococcus aureus [5]) was “Active”.

With H-WLRAFRRLVRRLARGLRR-NH2 the Drug uptake [6] was “Active”, the Activity (Staphylococcus aureus [7]) was “Active” and the Activity (Escherichia coli [8]) was “Active”. The Activity (HepG2 [9]) was “Active”, the Drug uptake [10] was “Active” and the Activity (HepG2 [11]) was “Active”. The Activity (HepG2 [12]) was “Tde”, the Activity (HepG2 [13]) was “Active” and the Activity (Lipopolysaccharide (LPS)) was “Active”. For the same substance, the Activity (Staphylococcus aureus [14]) was “Active”, the Activity (RAW264.7) was “Active” and the Activity (HepG2 [15]) was “Active”. The Activity (Escherichia coli [16]) was “Active”, the Activity (HepG2 [17]) was “Active” and the Activity (Staphylococcus aureus [18]) was “Active”.
